Experiments:
[1] = Inhibition of PKA at 10 uM by HTRF assay relative to control
Method in brief: (§1)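 HTRF kinase assay, one panel of kinases. Inhibitor stock 50 µM in 100% DMSO; tested at 10 µM. ATP and substrate at final levels near Km. Final buffer: 50 mM Hepes/NaOH pH 7.4, 40 µM Na3VO4, 0.005% Tween-20, 1 mM DTT, MnCl2 or MgCl2 at kinase-dependent levels. Started by adding ATP/substrate. Reaction run at room temperature, time varied by kinase. Detection mix in 50 mM Hepes pH 7.4, 0.1% BSA, 150 mM KF, incubated ≥1 h at room temperature. Activity expressed as % of uninhibited control; n=2.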

[2] = biological target: Cyclin-dependent kinase 1 (Homo sapiens) (UniProt P06493); assay: Inhibition of CDK1 at 10 uM by HTRF assay relative to control; method in brief: as §1
Chain of Cyclin-dependent kinase 1 (Homo sapiens) (P06493 whole entry, looked up): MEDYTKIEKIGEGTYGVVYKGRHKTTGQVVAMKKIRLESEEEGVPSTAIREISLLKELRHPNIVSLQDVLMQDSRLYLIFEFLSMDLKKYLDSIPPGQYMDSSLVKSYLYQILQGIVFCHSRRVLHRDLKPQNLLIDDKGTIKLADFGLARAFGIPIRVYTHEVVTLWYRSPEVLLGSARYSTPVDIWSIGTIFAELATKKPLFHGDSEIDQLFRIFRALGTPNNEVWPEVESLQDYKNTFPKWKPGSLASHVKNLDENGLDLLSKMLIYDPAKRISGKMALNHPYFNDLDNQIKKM

[3] = biological target: Tyrosine-protein kinase Lyn (Homo sapiens) (UniProt P07948); assay: Inhibition of Lyn at 10 uM by HTRF assay relative to control; method in brief: as §1
Chain of Tyrosine-protein kinase Lyn (Homo sapiens) (P07948 2-512 limits assumed): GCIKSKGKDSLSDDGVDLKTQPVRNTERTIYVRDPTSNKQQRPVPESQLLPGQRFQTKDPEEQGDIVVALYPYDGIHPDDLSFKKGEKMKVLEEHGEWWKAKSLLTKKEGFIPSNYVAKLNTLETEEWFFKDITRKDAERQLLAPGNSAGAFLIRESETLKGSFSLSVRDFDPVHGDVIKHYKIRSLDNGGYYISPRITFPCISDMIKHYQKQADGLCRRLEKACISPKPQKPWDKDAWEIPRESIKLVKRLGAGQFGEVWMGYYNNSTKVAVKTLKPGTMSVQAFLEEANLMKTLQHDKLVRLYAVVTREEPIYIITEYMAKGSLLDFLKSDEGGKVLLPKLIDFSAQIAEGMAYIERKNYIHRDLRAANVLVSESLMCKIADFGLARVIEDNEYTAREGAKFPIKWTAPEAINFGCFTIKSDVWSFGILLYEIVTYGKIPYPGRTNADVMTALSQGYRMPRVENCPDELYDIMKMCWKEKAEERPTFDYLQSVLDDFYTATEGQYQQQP

[4] = biological target: Cyclin-dependent kinase 2 (Homo sapiens) (UniProt P24941); assay: Inhibition of CDK2 at 10 uM by HTRF assay relative to control; method in brief: as §1
[5] = biological target: Fibroblast growth factor receptor 1 (Homo sapiens) (UniProt P11362); assay: Inhibition of FGFR1 at 10 uM by HTRF assay relative to control; method in brief: as §1
Chain of Fibroblast growth factor receptor 1 (Homo sapiens) (P11362 22-822 limits assumed): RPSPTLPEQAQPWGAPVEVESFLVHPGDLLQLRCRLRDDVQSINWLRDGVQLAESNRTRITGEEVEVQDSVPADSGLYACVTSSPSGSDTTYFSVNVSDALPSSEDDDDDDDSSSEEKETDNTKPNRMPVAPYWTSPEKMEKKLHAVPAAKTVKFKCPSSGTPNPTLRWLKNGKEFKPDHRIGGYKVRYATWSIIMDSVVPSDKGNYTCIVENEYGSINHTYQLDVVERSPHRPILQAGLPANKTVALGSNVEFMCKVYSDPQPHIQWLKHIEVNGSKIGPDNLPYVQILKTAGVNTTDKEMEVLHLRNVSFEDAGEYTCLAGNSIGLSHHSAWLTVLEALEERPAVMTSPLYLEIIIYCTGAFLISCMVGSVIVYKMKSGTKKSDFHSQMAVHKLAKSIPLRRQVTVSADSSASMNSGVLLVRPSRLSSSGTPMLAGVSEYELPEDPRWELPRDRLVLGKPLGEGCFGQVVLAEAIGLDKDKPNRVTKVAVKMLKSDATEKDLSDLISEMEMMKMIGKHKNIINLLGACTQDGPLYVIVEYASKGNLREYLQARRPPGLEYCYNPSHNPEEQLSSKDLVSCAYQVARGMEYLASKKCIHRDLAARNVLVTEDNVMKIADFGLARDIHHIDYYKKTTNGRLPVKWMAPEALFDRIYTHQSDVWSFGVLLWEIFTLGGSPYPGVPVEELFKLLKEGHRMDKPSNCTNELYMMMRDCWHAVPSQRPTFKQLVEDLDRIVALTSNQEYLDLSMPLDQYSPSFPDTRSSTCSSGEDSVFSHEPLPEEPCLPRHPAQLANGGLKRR

[6] = biological target: Protein-tyrosine kinase 6 (Homo sapiens) (UniProt Q13882); assay: Inhibition of Brk at 10 uM by HTRF assay relative to control; method in brief: as §1
Chain of Protein-tyrosine kinase 6 (Homo sapiens) (Q13882 whole entry, looked up): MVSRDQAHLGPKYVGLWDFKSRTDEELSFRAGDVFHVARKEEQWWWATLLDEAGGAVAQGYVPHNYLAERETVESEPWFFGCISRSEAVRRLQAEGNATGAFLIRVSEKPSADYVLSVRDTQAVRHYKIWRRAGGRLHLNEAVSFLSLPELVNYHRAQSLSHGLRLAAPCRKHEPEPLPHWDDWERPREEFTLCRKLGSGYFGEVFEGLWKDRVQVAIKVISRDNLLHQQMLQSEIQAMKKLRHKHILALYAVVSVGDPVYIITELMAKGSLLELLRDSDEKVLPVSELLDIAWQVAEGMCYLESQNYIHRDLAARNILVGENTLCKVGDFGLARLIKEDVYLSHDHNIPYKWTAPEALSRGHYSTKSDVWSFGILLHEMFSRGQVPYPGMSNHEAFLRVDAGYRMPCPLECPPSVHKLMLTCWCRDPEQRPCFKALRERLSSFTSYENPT

[7] = biological target: MAP kinase-activated protein kinase 2 (Homo sapiens) (UniProt P49137); assay: Inhibition of MAPKAPK2 at 10 uM by HTRF assay relative to control; method in brief: as §1
Chain of MAP kinase-activated protein kinase 2 (Homo sapiens) (P49137 whole entry, looked up): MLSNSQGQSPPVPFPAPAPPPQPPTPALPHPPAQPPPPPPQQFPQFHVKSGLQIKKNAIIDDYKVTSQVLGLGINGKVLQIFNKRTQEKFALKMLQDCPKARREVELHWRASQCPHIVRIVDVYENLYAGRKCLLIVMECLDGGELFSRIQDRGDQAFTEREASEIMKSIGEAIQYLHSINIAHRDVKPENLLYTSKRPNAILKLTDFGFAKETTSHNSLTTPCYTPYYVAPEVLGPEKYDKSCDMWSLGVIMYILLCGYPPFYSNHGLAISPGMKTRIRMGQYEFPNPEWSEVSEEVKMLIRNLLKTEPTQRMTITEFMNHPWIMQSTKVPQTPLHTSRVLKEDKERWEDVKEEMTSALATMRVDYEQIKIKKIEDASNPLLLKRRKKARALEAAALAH

[8] = biological target: High affinity nerve growth factor receptor (Homo sapiens) (UniProt P04629); assay: Inhibition of TrkA at 10 uM by HTRF assay relative to control; method in brief: as §1
Chain of High affinity nerve growth factor receptor (Homo sapiens) (P04629 33-796 limits assumed): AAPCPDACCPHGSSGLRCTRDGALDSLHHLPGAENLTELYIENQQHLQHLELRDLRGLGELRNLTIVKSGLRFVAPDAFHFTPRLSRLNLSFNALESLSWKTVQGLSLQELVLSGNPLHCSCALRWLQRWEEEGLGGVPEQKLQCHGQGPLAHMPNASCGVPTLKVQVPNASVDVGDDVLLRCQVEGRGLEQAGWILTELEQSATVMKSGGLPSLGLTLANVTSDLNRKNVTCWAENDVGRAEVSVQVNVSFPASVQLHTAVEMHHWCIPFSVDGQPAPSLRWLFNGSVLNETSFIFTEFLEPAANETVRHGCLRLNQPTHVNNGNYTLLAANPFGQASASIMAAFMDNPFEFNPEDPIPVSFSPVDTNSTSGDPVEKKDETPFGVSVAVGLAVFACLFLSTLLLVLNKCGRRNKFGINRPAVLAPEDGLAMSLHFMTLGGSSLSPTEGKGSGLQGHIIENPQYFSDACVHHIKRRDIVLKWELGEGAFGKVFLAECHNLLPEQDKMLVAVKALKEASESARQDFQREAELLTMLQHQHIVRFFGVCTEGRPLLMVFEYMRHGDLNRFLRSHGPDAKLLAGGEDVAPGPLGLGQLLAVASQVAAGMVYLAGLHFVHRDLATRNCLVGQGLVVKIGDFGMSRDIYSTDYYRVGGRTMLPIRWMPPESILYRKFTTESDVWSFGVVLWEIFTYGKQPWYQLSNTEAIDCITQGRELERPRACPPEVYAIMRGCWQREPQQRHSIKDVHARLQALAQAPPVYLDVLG

[9] = biological target: T1, Serine/threonine-protein kinase Chk1 (Homo sapiens) (UniProt O14757); assay: Inhibition of CHK1 at 10 uM by HTRF assay relative to control; method in brief: as §1
T1 sequence (whole entry): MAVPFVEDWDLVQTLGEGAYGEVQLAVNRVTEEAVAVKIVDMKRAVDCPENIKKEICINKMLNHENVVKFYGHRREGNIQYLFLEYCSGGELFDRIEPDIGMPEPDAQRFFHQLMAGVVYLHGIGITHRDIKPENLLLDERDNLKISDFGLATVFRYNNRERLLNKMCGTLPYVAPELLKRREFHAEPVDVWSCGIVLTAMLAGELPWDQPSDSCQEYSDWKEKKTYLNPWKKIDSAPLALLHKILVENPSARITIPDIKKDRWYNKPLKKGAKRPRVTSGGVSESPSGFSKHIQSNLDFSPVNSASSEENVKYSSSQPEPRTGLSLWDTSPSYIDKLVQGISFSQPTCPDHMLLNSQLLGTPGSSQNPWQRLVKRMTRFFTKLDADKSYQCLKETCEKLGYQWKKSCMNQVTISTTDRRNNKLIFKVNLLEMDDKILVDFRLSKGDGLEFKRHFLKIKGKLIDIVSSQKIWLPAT

[10] = biological target: Mitogen-activated protein kinase 1 (Homo sapiens) (UniProt P28482); assay: Inhibition of ERK2 at 10 uM by HTRF assay relative to control; method in brief: as §1
Chain of Mitogen-activated protein kinase 1 (Homo sapiens) (P28482 whole entry): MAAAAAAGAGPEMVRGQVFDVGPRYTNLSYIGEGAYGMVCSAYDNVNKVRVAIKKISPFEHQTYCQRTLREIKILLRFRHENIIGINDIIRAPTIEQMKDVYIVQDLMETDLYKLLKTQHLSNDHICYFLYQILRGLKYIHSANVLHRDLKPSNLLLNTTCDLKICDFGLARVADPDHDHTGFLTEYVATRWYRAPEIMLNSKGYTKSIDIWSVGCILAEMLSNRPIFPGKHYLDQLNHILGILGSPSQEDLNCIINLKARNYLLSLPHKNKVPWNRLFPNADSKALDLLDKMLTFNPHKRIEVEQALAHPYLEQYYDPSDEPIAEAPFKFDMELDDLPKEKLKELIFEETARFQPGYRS

[11] = biological target: T2, Tyrosine-protein kinase JAK3 (Homo sapiens) (UniProt P52333); assay: Inhibition of JAK3 at 10 uM by HTRF assay relative to control; method in brief: as §1
T2 sequence (whole entry): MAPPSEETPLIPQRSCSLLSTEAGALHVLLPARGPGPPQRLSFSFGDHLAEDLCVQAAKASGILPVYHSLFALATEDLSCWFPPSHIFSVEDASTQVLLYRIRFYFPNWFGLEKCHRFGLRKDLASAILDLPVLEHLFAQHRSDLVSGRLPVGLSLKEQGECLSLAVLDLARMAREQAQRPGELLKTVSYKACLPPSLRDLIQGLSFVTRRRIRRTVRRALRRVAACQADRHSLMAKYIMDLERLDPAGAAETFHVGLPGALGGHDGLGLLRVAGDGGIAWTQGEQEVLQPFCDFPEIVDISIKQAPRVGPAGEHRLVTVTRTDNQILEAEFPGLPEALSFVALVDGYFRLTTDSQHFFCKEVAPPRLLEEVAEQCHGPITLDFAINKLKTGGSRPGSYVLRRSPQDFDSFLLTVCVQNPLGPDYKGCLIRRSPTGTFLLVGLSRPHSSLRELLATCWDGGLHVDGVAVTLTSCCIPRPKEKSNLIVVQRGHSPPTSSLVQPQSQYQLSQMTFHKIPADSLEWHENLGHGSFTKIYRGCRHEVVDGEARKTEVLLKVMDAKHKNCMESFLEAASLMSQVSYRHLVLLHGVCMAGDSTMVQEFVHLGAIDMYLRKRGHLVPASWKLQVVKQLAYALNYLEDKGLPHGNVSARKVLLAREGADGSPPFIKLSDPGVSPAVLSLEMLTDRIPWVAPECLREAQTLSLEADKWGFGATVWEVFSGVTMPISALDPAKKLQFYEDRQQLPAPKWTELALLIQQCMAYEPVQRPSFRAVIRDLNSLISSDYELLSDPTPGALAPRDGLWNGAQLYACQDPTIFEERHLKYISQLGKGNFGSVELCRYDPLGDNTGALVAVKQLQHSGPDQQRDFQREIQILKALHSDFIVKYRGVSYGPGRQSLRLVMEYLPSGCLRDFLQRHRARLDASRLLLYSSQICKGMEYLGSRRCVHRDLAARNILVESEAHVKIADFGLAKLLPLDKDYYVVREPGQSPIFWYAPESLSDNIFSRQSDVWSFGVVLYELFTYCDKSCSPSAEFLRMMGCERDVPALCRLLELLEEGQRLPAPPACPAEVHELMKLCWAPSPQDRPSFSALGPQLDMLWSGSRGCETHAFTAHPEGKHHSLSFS

[12] = biological target: Ribosomal protein S6 kinase beta-1 (Homo sapiens) (UniProt P23443); assay: Inhibition of p70S6K at 10 uM by HTRF assay relative to control; method in brief: as §1
Chain of Ribosomal protein S6 kinase beta-1 (Homo sapiens) (P23443 whole entry, looked up): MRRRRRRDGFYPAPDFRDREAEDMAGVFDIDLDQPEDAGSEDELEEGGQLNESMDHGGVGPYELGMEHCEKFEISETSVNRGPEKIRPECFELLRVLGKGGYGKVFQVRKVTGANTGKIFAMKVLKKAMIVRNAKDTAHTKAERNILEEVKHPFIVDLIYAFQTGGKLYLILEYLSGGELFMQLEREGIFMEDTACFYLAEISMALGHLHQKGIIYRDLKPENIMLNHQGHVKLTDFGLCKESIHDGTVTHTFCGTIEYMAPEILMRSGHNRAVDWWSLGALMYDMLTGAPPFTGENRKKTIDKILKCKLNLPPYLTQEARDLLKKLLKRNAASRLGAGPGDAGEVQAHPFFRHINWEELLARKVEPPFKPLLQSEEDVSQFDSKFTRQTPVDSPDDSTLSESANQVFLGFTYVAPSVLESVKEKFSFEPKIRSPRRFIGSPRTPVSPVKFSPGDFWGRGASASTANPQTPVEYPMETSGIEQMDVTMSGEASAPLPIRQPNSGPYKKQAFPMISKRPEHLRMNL

| SMILES | inhibition [1] [%] | inhibition [2] [%] | inhibition [3] [%] | inhibition [4] [%] | inhibition [5] [%] | inhibition [6] [%] | inhibition [7] [%] | inhibition [8] [%] | inhibition [9] [%] | inhibition [10] [%] | inhibition [11] [%] | inhibition [12] [%] |
| --- | --- | --- | --- | --- | --- | --- | --- | --- | --- | --- | --- | --- |
| Cc1cccc(N(C)c2cc(Nc3ccc(CC(=O)Nc4ccc5ncsc5c4)cc3)ncn2)c1 | 0 | 0 | 16 | 4 | 19 | 29 | 3 | 23 | 1 | 2 | 12 | 18 |
| O=C(NC[C@@H]1CCCO1)c1cccc(Nc2nccc(Nc3ccc4ncsc4c3)n2)c1 | 4 | 11 | 90 | 38 | 95 | 81 | 1 | 34 | 2 | 0 | 84 | 23 |
| O=C(c1nc(SCc2ccc(Cl)cc2)n2ccccc12)N1CCN(c2ncnc3c2CN(Cc2ccccc2)CC3)CC1 | 0 | 0 | 1 | 0 | 0 | 9 | 1 | 5 | 5 | 3 | 3 | 3 |
| Nc1nc(Nc2ccc3ncsc3c2)cc(N2CCC[C@H]2C(=O)N[C@@H](CO)c2ccccc2)n1 | 1 | 0 | 0 | 1 | 7 | 4 | 1 | 9 | 2 | 0 | 6 | 5 |
| Clc1ccc2sc(CN3CCN(c4ncnc5c4CN(Cc4ccccc4)CC5)CC3)cc2c1 | 0 | 0 | 17 | 16 | 6 | 2 | 1 | 13 | 5 | 0 | 0 | 11 |
| COc1cccc(Nc2cc(N3CCC[C@H]3C(=O)NCCc3ccc(O)cc3)nc(N)n2)c1 | 0 | 0 | 6 | 3 | 7 | 14 | 0 | 7 | 2 | 0 | 0 | 7 |
| Cc1cccc(Nc2cc(Nc3cccc(C(=O)N(CC(C)O)CC(C)O)c3)ncn2)c1 (stereo not given) | 0 | 0 | 49 | 3 | 59 | 23 | 0 | 11 | 3 | 0 | 7 | 14 |
| COC[C@@H]1CCCN1C(=O)[C@@H]1CCCN1c1nccc(Nc2ccccc2)n1 | 0 | 3 | 0 | 0 | 0 | 5 | 1 | 8 | 1 | 0 | 1 | 8 |
| O=C(COc1ccccc1)N1CCN(c2nccc(Nc3ccc4ncsc4c3)n2)CC1 | 2 | 0 | 12 | 8 | 16 | 54 | 0 | 9 | 4 | 0 | 5 | 15 |
| Cc1cccc(Nc2nccc3c2CN(C(=O)c2cc(C)n(C)c2C)CC3)c1 | 0 | 0 | 6 | 8 | 0 | 13 | 0 | 4 | 3 | 6 | 0 | 6 |
